≈ marks a conversion by molar mass, not a printed value. Calls of active or inactive are those of the source. No cut-off for these calls is given here.
Columns and labels:
[1] = Protective index, ratio of CD50 for human HeLa cells to ID50 for Human rhinovirus 39
In short: (§1)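 PI = CD₅₀/ID₅₀. For CD₅₀, HeLa (Ohio strain) monolayers in DMEM with 10% fetal calf serum were exposed to a range of compound concentrations at 37 °C, 5% CO₂. Morphology was checked by light microscopy at 24, 48 and 72 h. Viability read by MTT; CD₅₀ = concentration reducing control absorbance by 50%. ID₅₀ came from the plaque-reduction virus-yield assay.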

[2] = Cytotoxicity against human HeLa cells after 24 to 72 hrs by MTT assay; type: cell-based; details: read-out: CD50 (the source's name)
In short: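 HeLa (Ohio strain) monolayers in DMEM with 1% non-essential amino acids, penicillin/streptomycin and 10% FCS at 37 °C, 5% CO₂, exposed to various compound concentrations. Morphology (rounding, shrinking, detachment) was checked by light microscopy at 24, 48 and 72 h, and viability read by MTT colorimetry. CD₅₀ is the concentration reducing control absorbance by 50%.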

rhinovirus B14 [3] = test: Antiviral activity against Human rhinovirus 14 assessed as reduction in virus yield after 24 to 36 hrs by agar plaque assay; type: functional; details: Rhinovirus B; read-out: ID50 (the source's name)
In short: (§2)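 Virus-yield reduction: infected monolayers given serial dilutions of compound, incubated 24–36 h at 33 °C, 3% CO₂ until cytopathic effect in controls was almost total. Monolayers then frozen and thawed; virus in supernatant titrated by plaque assay (50% plaque reduction in Hep-2 cells). ID₅₀ is the concentration inhibiting plaque formation by 50%, from dose–response curves by linear regression.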

[4] = Protective index, ratio of CD50 for human HeLa cells to ID50 for Human rhinovirus 14; in short: as §1
rhinovirus A39 = test: Antiviral activity against Human rhinovirus 39 assessed as reduction in virus yield after 24 to 36 hrs by agar plaque assay; type: functional; details: Rhinovirus A; read-out: ID50 (the source's name); in short: as §2
rhinovirus B14 [5] = test: Antiviral activity against Human rhinovirus 14 assessed as reduction in virus yield at 5 ug/ml added within 3 hrs after infection by agar plaque assay; type: functional, organism-based
In short: (§3)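 HRV14 (group A, ATCC; working stocks prepared as cellular lysates in DMEM with 2% heat-inactivated FCS). Compound was added to cells at different times, from h −1 to several hours post infection, and incubated 24–36 h at 33 °C, 3% CO₂ until cytopathic effect in controls was almost total. Monolayers were then freeze-thawed and supernatant virus titrated by plaque assay.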

rhinovirus B14 [6] = test: Antiviral activity against Human rhinovirus 14 assessed as reduction in virus yield at 5 ug/ml added 4 to 5 hrs after infection by agar plaque assay; type: functional, organism-based; in short: as §3
rhinovirus B14 [7] = test: Reversible antiviral activity against Human rhinovirus 14 assessed as reduction in virus yield by agar plaque assay; type: functional, organism-based

SMILES	PI [1]	CC50 [2] [µg/mL]	IC50 (rhinovirus B14 [3]) [µg/mL]	PI [4]	IC50 (rhinovirus A39) [µg/mL]	Activity (rhinovirus B14 [5])	Activity (rhinovirus B14 [6])	Activity (rhinovirus B14 [7])
CC(=O)c1ccc(OCCCOCCc2cc(C)no2)cc1	8	50 (≈ 165 µM)	25 (≈ 82.4 µM)	2	6 (≈ 19.8 µM)			
Fc1ccc(OCCCOc2ccc3c(c2)OCO3)cc1	1	25 (≈ 86.1 µM)	25 (≈ 86.1 µM)	1	25 (≈ 86.1 µM)			
CCOc1nc2ccc(OCCCOc3ccc4c(c3)OCO4)cc2o1	16	200 (≈ 560 µM)	25 (≈ 70 µM)	8	12 (≈ 33.6 µM)			
CCOc1nc2ccc(OCCCOc3ccc(C#N)cc3)cc2o1	33	50 (≈ 148 µM)	25 (≈ 73.9 µM)	2	1.5 (≈ 4.43 µM)			
CCOC(=O)c1ccc(OCCC2CCN(c3ccc(C)nn3)CC2)cc1 [PIRODAVIR]	516	3.1 (≈ 8.39 µM)	0.012 (≈ 0.0325 µM)	258	0.006 (≈ 0.0162 µM)	Active	inactive	
Cc1cc(OCCCOc2ccc3c(c2)OCO3)on1	4	50 (≈ 180 µM)	25 (≈ 90.2 µM)	2	12 (≈ 43.3 µM)			
CC(=O)c1ccc(OCCCOc2ccc3c(c2)OCO3)cc1	1	25 (≈ 79.5 µM)	25 (≈ 79.5 µM)	1	25 (≈ 79.5 µM)			
CC(=O)c1ccc(OCCCOCc2ccc3c(c2)OCO3)cc1	8	50 (≈ 152 µM)	6 (≈ 18.3 µM)	8	6 (≈ 18.3 µM)			
CCOc1nc2ccc(OCCCOc3ccc(C(C)=O)cc3)cc2o1	2000	200 (≈ 563 µM)	0.5 (≈ 1.41 µM)	400	0.1 (≈ 0.281 µM)	Active	inactive	Active
CCOC(=O)c1ccc(OCCCOCCc2cc(C)no2)cc1	714	50 (≈ 150 µM)	0.07 (≈ 0.21 µM)	714	0.07 (≈ 0.21 µM)			
Cc1cc(CCOCCCOc2ccc3c(c2)OCO3)on1	1	50 (≈ 164 µM)	50 (≈ 164 µM)	1	50 (≈ 164 µM)			

From ChEMBL document CHEMBL3352302, “Synthesis of new compounds with promising antiviral properties against group A and B Human Rhinoviruses” (Bioorg Med Chem, 2014)
